Laboratory results as given in ChEMBL document CHEMBL4715780, “Biological evaluation of tetracationic compounds based on two 1,4-diazabicyclo[2.2.2]octane moieties connected by different linkers” (Bioorg Med Chem, 2016).

What was measured:
Pseudomonas aeruginosa = experiment: Bactericidal activity against Pseudomonas aeruginosa ATCC 9027 assessed as colony forming unit at 2.5 ug/ml measured at 2 hrs by time kill assay (reference value: 3.6 x 10^5 CFU/ml); type: functional; details: dose 2.5 µg/ml
Summary of the method: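 Overnight Pseudomonas aeruginosa culture adjusted in Mueller–Hinton broth to about 2.5 × 10⁵ CFU/mL. Compound added at 2.5, 5 or 10 µg/mL, then incubated at 37 °C with shaking (580 rpm) for 22 h. Viable colonies counted on plates at 2, 4, 6, 8 and 22 h. Quantification limit 100 CFU/mL; triplicate.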

Staphylococcus aureus [1] = experiment: Bactericidal activity against […] Staphylococcus aureus ATCC 25923 assessed as colony forming unit at 2.5 ug/ml measured at 6 hrs by time kill assay (reference value: 1.2 x 10^6 CFU/ml); type: functional; details: dose 2.5 µg/ml
Summary of the method: (§1)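 S. aureus overnight culture was adjusted in MHB to ~8 × 10⁵ CFU/mL. Compound was added and the mixture incubated at 37 °C with shaking (580 rpm) for 22 h. Aliquots were plated for colony counts at 2, 4, 6, 8 and 22 h, with a quantification limit of 100 CFU/mL. Runs were done in triplicate.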

[2] = Selectivity index, ratio of CC50 for HEK293T cells assessed as reduction in cell viability measured after 24 hrs by MTT assay to MIC for Candida albicans CEMTC 34 assessed as bacterial growth inhibition by CLSI protocol based serial microdilution method; type: toxicity; details: human, read-out: Selectivity Index
Summary of the method: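 SI = CC₅₀ (HEK293T) / MIC. HEK293T cells were seeded at 20,000/well overnight, then exposed to 10–250 µg/mL in IMDM with 10% FBS for 24 h. MTT was added for 4 h, solubilised with SDS-HCl, and read at 570 nm; duplicates, ≥2 independent runs. MIC came from two-fold dilutions in Sabouraud dextrose broth at ~5 × 10⁵ CFU/mL, 37 °C with shaking, read at 595 nm, in duplicate.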

Staphylococcus aureus [3] = experiment: Bactericidal activity against […] Staphylococcus aureus ATCC 25923 assessed as reduction in colony forming unit at 2.5 ug/ml measured at 2 hrs by time kill assay relative to control; type: functional; parameters: scale not given: the % may be the effect or the level left; details: dose 2.5 µg/ml; summary of the method: as §1
Staphylococcus aureus [4] = experiment: Bactericidal activity against […] Staphylococcus aureus ATCC 25923 assessed as reduction in colony forming unit at 5 ug/ml measured at 4 hrs by time kill assay relative to control; type: functional; parameters: scale not given: the % may be the effect or the level left; details: dose 5 µg/ml; summary of the method: as §1

| Structure (SMILES) | Activity (Pseudomonas aeruginosa) | Activity (Staphylococcus aureus [1]) | selectivity ratio at 24 h [2] | Activity (Staphylococcus aureus [3]) | Activity (Staphylococcus aureus [4]) |
| --- | --- | --- | --- | --- | --- |
| CCCCCCCCCCCC[N+]12CC[N+](CCC[N+]34CC[N+](CCCCCCCCCCCC)(CC3)CC4)(CC1)CC2 | 330 CFU/ml | <100 CFU/ml | – | – | – |
| CCCCCCCCCCCC[N+]12CC[N+](Cc3ccccc3C[N+]34CC[N+](CCCCCCCCCCCC)(CC3)CC4)(CC1)CC2 | 6800 CFU/ml | <100 CFU/ml | 1 | >=99% | 99.9% |
